Measurements taken from ChEMBL document CHEMBL4190304, “Peroxynitrite-Scavenging Glycosides from the Stem Bark of Catalpa ovata” (J Nat Prod, 2017).

Test: Peroxynitrite scavenging activity assessed as inhibition of DHR 123 oxidation after 5 mins in presence of SIN-1 by fluorescence assay
Format: functional
Procedure, shortened: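 ONOO− generated by decomposition of SIN-1 (10 μM) in buffer of 90 mM NaCl, 50 mM Na3PO4, 5 mM KCl, 100 μM DTPA, pH 7.4 (N2-purged, on ice), with DHR 123 working solution 5 μM. Fluorescence read (ex 480/em 530 nm) 5 min after treatment with and without SIN-1. Final minus background intensity gives % inhibition of oxidation; IC50, mean ± SD, three independent experiments. DL-penicillamine positive control.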

Structure (SMILES)	IC50
COc1ccc(C(=O)O[C@H]2[C@@H]3C=CO[C@@H](O[C@@H]4O[C@H](CO)[C@@H](O)[C@H](O)[C@H]4O)[C@@H]3[C@@]3(CO)O[C@@H]23)cc1OC	> 100 µM
COc1cc(/C=C/C(=O)O[C@H]2[C@@H]3C=CO[C@@H](O[C@@H]4O[C@H](CO)[C@@H](O)[C@H](O)[C@H]4O)[C@@H]3[C@@]3(CO)O[C@@H]23)ccc1O	1.6 µM
COc1cc(/C=C/C(=O)O[C@@H]2C[C@@](O)(CO)[C@H]3[C@H](O[C@@H]4O[C@H](CO)[C@@H](O)[C@H](O)[C@H]4O)OC=C[C@H]32)ccc1O	2 µM
O=C(O[C@H]1[C@@H]2CCO[C@@H](O[C@@H]3O[C@H](CO)[C@@H](O)[C@H](O)[C@H]3O)[C@@H]2[C@@]2(CO)O[C@@H]12)c1ccc(O)cc1	58.4 µM
COc1cc(CCO[C@@H]2O[C@H](CO)[C@@H](O)[C@H](O[C@@H]3O[C@H](C)[C@@H](O)[C@H](O)[C@H]3O)[C@H]2O)ccc1O	7.7 µM
COc1cc(/C=C/C(=O)OC[C@H]2O[C@@H](Oc3ccc(O)cc3OC)[C@H](O)[C@@H](O)[C@@H]2O)ccc1O	0.48 µM
COc1cc(/C=C/C(=O)OC[C@H]2O[C@@H](Oc3ccc(CO)cc3OC)[C@H](O)[C@@H](O)[C@@H]2O)ccc1O	0.17 µM
COc1ccc(/C=C/C(=O)O[C@H]2[C@@H]3C=CO[C@@H](O[C@@H]4O[C@H](CO)[C@@H](O)[C@H](O)[C@H]4O)[C@@H]3[C@@]3(CO)O[C@@H]23)cc1	78.5 µM
COc1cc(/C=C/C(=O)O[C@H]2[C@@H]3CCO[C@@H](O[C@@H]4O[C@H](CO)[C@@H](O)[C@H](O)[C@H]4O)[C@@H]3[C@@]3(CO)O[C@@H]23)ccc1O	2.2 µM
COc1cc(/C=C/C(=O)OC[C@H]2O[C@@H](OC[C@@H]3c4cc(/C=C/C=O)cc(OC)c4O[C@H]3c3ccc(O)c(OC)c3)[C@H](O)[C@@H](O)[C@@H]2O)ccc1O	0.79 µM
O=C(OC[C@@]1(O)CO[C@@H](O[C@H]2[C@H](OCCc3ccc(O)cc3)O[C@H](CO)[C@@H](O)[C@@H]2O)[C@@H]1O)c1ccc(O)cc1	36.2 µM
COc1cc(C(=O)OC[C@@]2(O)CO[C@@H](O[C@H]3[C@H](OCCc4ccc(O)cc4)O[C@H](CO)[C@@H](O)[C@@H]3O)[C@@H]2O)ccc1O	8.6 µM
COC/C=C/c1cc(OC)c2c(c1)[C@H](CO[C@@H]1O[C@H](COC(=O)/C=C/c3ccc(O)c(OC)c3)[C@@H](O)[C@H](O)[C@H]1O)[C@@H](c1ccc(O)c(OC)c1)O2	0.34 µM
COc1cc(/C=C/C(=O)OC[C@H]2O[C@@H](O[C@@H]3OC=C[C@H]4[C@H](OC(=O)/C=C/c5ccc(O)c(OC)c5)[C@@H]5O[C@]5(CO)[C@@H]34)[C@H](O)[C@@H](O)[C@@H]2O)ccc1O	1.1 µM
COc1ccc(/C=C/C(=O)O[C@@H]2C[C@@](O)(CO)[C@H]3[C@H](O[C@@H]4O[C@H](CO)[C@@H](O)[C@H](O)[C@H]4O)OC=C[C@H]32)cc1O	3.9 µM
COc1ccc(C(=O)O[C@H]2[C@@H]3C=CO[C@@H](O[C@@H]4O[C@H](CO)[C@@H](O)[C@H](O)[C@H]4O)[C@@H]3[C@@]3(CO)O[C@@H]23)cc1	36.4 µM
O=C(/C=C/c1ccc(O)cc1)OC[C@@]1(O)CO[C@@H](O[C@H]2[C@H](OCCc3ccc(O)cc3)O[C@H](CO)[C@@H](O)[C@@H]2O)[C@@H]1O	4.5 µM
OC[C@H]1O[C@@H](OCCc2ccc(O)cc2)[C@H](O[C@@H]2OC[C@](O)(CO)[C@H]2O)[C@@H](O)[C@@H]1O	15.7 µM
C[C@]1(O)C[C@@H](OC(=O)c2ccc(O)cc2)[C@@H]2CCO[C@@H](O[C@@H]3O[C@H](CO)[C@@H](O)[C@H](O)[C@H]3O)[C@@H]21	8.3 µM
COc1cc(/C=C/C(=O)OC[C@]23O[C@H]2[C@@H](OC(=O)/C=C/c2ccc(O)c(OC)c2)[C@@H]2C=CO[C@@H](O[C@@H]4O[C@H](CO)[C@@H](O)[C@H](O)[C@H]4O)[C@@H]23)ccc1O	0.88 µM
O=C(O[C@@H]1C[C@@](O)(CO)[C@H]2[C@H](O[C@@H]3O[C@H](CO)[C@@H](O)[C@H](O)[C@H]3O)OCC[C@H]21)c1ccc(O)cc1	39.5 µM
COc1cc(/C=C/C(=O)OC[C@H]2O[C@@H](OCCC3(O)CCC(=O)CC3)[C@H](O)[C@@H](O)[C@@H]2O)ccc1O	1.02 µM
COc1cc(/C=C/C(=O)OC[C@H]2O[C@@H](OCCc3ccc(O)cc3)[C@H](O)[C@@H](O)[C@@H]2O)ccc1O	0.14 µM
COc1cc(/C=C/C(=O)OC[C@H]2OC(OC[C@H]3[C@@H](Cc4ccc(O)c(OC)c4)CO[C@@H]3c3ccc(O)c(OC)c3)[C@H](O)[C@@H](O)[C@@H]2O)ccc1O (some centres undefined)	0.81 µM
O=C(OC1C[C@@]2(O)COC3C[C@@H](O[C@@H]4O[C@H](CO)[C@@H](O)[C@H](O)[C@H]4O)[C@H]2[C@H]1C3)c1ccc(O)cc1 (some centres undefined)	76.7 µM
CC(C)(S)C(N)C(=O)O (racemic) [DL-PENICILLAMINE]	3.4 µM
O=C(O[C@H]1[C@@H]2C=CO[C@@H](O[C@@H]3O[C@H](CO)[C@@H](O)[C@H](O)[C@H]3O)[C@@H]2[C@@]2(CO)O[C@@H]12)c1ccc(O)cc1 [CATALPOSIDE]	> 100 µM
COc1cc(C(=O)O[C@H]2[C@@H]3C=CO[C@@H](O[C@@H]4O[C@H](CO)[C@@H](O)[C@H](O)[C@H]4O)[C@@H]3[C@@]3(CO)O[C@@H]23)ccc1O [PICROSIDE II]	6 µM
O=C(/C=C/c1ccc(O)cc1)O[C@H]1[C@@H]2C=CO[C@@H](O[C@@H]3O[C@H](CO)[C@@H](O)[C@H](O)[C@H]3O)[C@@H]2[C@@]2(CO)O[C@@H]12 [SPECIOSIDE]	13.6 µM
